According to ChEMBL document CHEMBL4229422, “Synthesis and pharmacological evaluation of pyrazolo[4,3-c]quinolinones as high affinity GABAA-R ligands and potential anxiolytics” (Bioorg Med Chem, 2018):
pIC50, pKi: −log10 of the molar value. Calls of active or inactive are those of the source. No cut-off for these calls is given here.

Assays:
Rattus norvegicus [1] = assay: Anxiolytic activity in Wistar rat assessed as time spent on open arms at 1 mg/kg, ip administered 30 mins prior to testing measured for 5 mins by elevated plus-maze test (reference value: 20%); type: functional
Method in brief: (§1)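 Adult male Wistar rats (65–75 days, 280–320 g), group-housed, 12 h light–dark, 21-22 °C, handled on four days beforehand. Doses of 0.25, 0.5, 1 and 3 mg/kg were dissolved in propylenglycol, diluted in aqueous 0.6 % v/v Tween 80 and given ip 30 min before the EPM. Vehicle controls received the same mixture. Behaviour was recorded 5 min as % time in open arms relative to open plus closed arms. About 7 rats per dose, mean ± S.E.M., ANOVA.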

[2] = Displacement of [3H]-FNZ from benzodiazepine binding site of GABAA receptor in bovine synaptosomal membranes after 1 hr by scintillation counting method; type: cell membranes, Bos taurus
Rattus norvegicus [3] = assay: Toxicity in Wistar rat assessed as change in locomotor activity at 1 mg/kg, ip administered 30 mins; type: organism-based; conditions: in vivo, 0.5 h
Method in brief: (§2)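 Locomotor or exploratory activity was scored as the number of closed-arm entries during the 5 min EPM session. Male Wistar rats (280–320 g) received 0.25–3 mg/kg ip 30 min beforehand, in propylenglycol diluted with 0.6 % v/v Tween 80. Vehicle-injected controls were included. About 7 rats per dose, ANOVA.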

Rattus norvegicus [4] = assay: Toxicity in Wistar rat assessed as change in locomotor activity at 0.25 to 3 mg/kg, ip administered 30 mins; type: organism-based; conditions: in vivo, 0.5 h; method in brief: as §2
Rattus norvegicus [5] = assay: Anxiolytic activity in Wistar rat assessed as increase in time spent on open arms at 0.5 mg/kg, ip administered 30 mins prior to testing measured for 5 mins by elevated plus-maze test; type: functional, organism-based; method in brief: as §1
Rattus norvegicus [6] = assay: Anxiogenic activity in Wistar rat assessed as reduction in time spent on open arms at 0.25 to 0.5 mg/kg, ip administered 30 mins prior to testing measured for 5 mins by elevated plus-maze test; type: functional, organism-based; method in brief: as §1
Rattus norvegicus [7] = assay: Anxiogenic activity in Wistar rat assessed as reduction in time spent on open arms at 0.25 to 3 mg/kg, ip administered 30 mins prior to testing measured for 5 mins by elevated plus-maze test; type: functional, organism-based; method in brief: as §1

| Structure (SMILES) | pIC50 [2] | pKi [2] | other results |
| --- | --- | --- | --- |
| COc1ccc(-n2nc3c4cc(C)ccc4[nH]cc-3c2=O)cc1 | 9.27 | 9.54 | Activity (Rattus norvegicus [1]): 50%; Activity (Rattus norvegicus [3]): Non-Toxic |
| COc1ccc2[nH]cc3c(=O)n(-c4ccccc4F)nc-3c2c1 | 8.82 | 9.10 |  |
| Cc1ccc2[nH]cc3c(=O)n(-c4ccccc4)nc-3c2c1 | 9.23 | 9.50 |  |
| Cc1ccc2[nH]cc3c(=O)n(-c4ccccc4F)nc-3c2c1 | 9.43 | 9.71 |  |
| COc1ccc(-n2nc3c4cc(Br)ccc4[nH]cc-3c2=O)cc1 | 9.49 | 9.76 | Activity (Rattus norvegicus [4]): Non-Toxic; Activity (Rattus norvegicus [5]): Active |
| Cc1ccc2[nH]cc3c(=O)n(-c4ccc(F)cc4)nc-3c2c1 | 8.94 | 9.21 |  |
| O=c1c2c[nH]c3ccc(Br)cc3c-2nn1-c1ccccc1 | 9.08 | 9.36 | Activity (Rattus norvegicus [6]): Active |
| COc1ccc2[nH]cc3c(=O)n(-c4ccc(F)cc4)nc-3c2c1 | 8.73 | 9.01 |  |
| O=c1c2c[nH]c3ccc(Br)cc3c-2nn1-c1ccc(F)cc1 | 8.83 | 9.11 | Activity (Rattus norvegicus [4]): Toxic; Activity (Rattus norvegicus [7]): Active |
